# The entries come from a sample that favours hits as a whole.
# ROMK primary = ROMK potassium channel modulators, primary screen, cell-based, thallium flux, MLSMR library | AID 1918, 2009 | ATP-sensitive inward rectifier potassium channel 1 (Homo sapiens), P48048 | 130,000 tested, 2% active | Tet-inducible ROMK, thallium flux fluorescence; actives lie on both sides | B-score at 10 µM;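 active = signal ratio slope over the read window, or its plate-corrected B-score, at least 3 SD from the plate mean, either direction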;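 also: B-score of the F/F0 ratio slope over 7 to 12 s after thallium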
# Target sequence (P48048 whole entry, looked up): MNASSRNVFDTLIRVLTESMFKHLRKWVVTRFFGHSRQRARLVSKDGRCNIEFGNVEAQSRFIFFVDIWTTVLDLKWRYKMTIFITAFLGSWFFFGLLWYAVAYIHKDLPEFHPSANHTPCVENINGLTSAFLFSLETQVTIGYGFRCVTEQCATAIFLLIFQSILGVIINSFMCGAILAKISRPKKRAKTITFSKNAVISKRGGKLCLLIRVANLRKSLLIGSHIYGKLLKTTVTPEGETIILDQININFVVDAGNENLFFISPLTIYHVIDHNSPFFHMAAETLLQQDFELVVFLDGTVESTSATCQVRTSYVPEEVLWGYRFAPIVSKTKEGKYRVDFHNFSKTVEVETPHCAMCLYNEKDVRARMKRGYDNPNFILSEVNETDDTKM
# ABCG2 inh = ABCG2 efflux pump inhibitors, primary screen, multiplex with ABCB1, IgMXP3 cells, flow cytometry; Broad substrate specificity ATP-binding cassette transporter ABCG2 (Homo sapiens), Q9UNQ0; JC-1 efflux; inhibition, % at 6.6 µM; 190,000 tested, 0.1% active; AID 1325, 2008;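 active = inhibition above 80%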;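 also: 0% = DMSO and 100% = nicardipine control wells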
#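 Test system: IgMXP3 (ABCG2) plus far-red-tagged CCRF-Adr (ABCB1) cells / Amount: 3 million cells/mL in well / Reagent: JC-1 transporter substrate / Timing: 10 min compound exposure, 25 °C / Signal: flow cytometry, 530 nm JC-1 signal / Read-out: percent efflux inhibition, scaled nicardipine 100% to DMSO 0% / Benchmarks: nicardipine as high control, DMSO as low control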
# Biofilm kill mix = clotrimazole potentiators killing C. albicans biofilm, primary screen, 4-compound mixtures; C. albicans biofilm persisters + clotrimazole, fluorescence viability; primary screen in compound mixtures of four per well; inhibition, % at 7.6 µM; 120,000 tested, 0.02% active; AID 1242, 2008;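 active = inhibition above 30.3% in the primary screen of four-compound pools, then above 30% when the compound was retested; inconclusive = passed the primary limit but could not be retested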;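 also: compounds exposed to preformed 24 h biofilms for 48 h; 0% = untreated biofilm control and 100% = clotrimazole plus chlorhexidine kill blank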
#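 Incubation: 24 h biofilm formation, then 48 h compound exposure, 37 °C | Material: C. albicans biofilms | Buffer or medium: RPMI/MOPS medium, pH 7.0 | Measured by: 2-h Alamar Blue fluorescence, 535/590 nm excitation/emission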
# ABCB1 inh = ABCB1 efflux pump inhibitors, primary screen, cell-based, multiplex, flow cytometry, ABCG2 counter-screen; inhibition, % at 6.6 µM; 190,000 tested, 0.067% active; CCRF-Adr cells, JC-1 efflux; in the data active = inhibition above about 40%;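 also: 0% = vehicle and 100% = reference inhibitor; higher value means more JC-1 retained so stronger ABCB1 efflux block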
# TRPN1 ag = zebrafish TRPN1 channel agonists, primary screen, cell-based, HEK293, calcium fluorescence; transient receptor potential cation channel N1 (TRPN1/NompC), Danio rerio; HEK293 zebrafish TRPN1-YFP, Fluo-8 calcium fluorescence; 100% = response to 87 µM carbachol; activation, % at 3 µM; 220,000 tested, 0.18% active; AID 1424, 2008;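 active = activation above its plate's cutoff, the mean activation of test wells on that plate plus 3 SD, cut at about 19% in these data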;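 also: 0% = DMSO alone and 100% = 87 µM carbachol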
#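 Material: zebrafish TRPN1-YFP in HEK293 cells; Doses: single test compound dose, 3 µM nominal, 0.3% DMSO; Timing: dye loading 1 h at 37 °C, then 30 min room temperature; Technique: intracellular calcium fluorescence with Fluo-8; Benchmarks: high carbachol 87 µM, low DMSO alone.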
# TRPML3 ag = human TRPML3 channel agonists, primary screen, cell-based, HEK293 TRPML3-YFP, Fluo-8 calcium fluorescence, 3 µM; Mucolipin-3 (Homo sapiens), Q8TDD5; 100% = the carbachol control signal; activation, % at 3 µM; 220,000 tested, 0.29% active; AID 1448, 2008;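 active = activation above its plate's cutoff, the mean activation of the plate's test wells plus 3 SD, cut at about 12% in these data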;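 also: 0% = DMSO only wells and 100% = carbachol wells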
#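 Test system: HEK293 cells stably carrying human TRPML3-YFP; Doses: single dose, 3 µM final nominal compound, 0.3% DMSO final; Schedule: dye loading 1 h 37 °C then 30 min ambient, 125 s read; Technique: Fluo-8 calcium fluorescence; Benchmarks: high control carbachol 87 µM, low control DMSO.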
# ROMK hit retest = ROMK channel modulator hit retest, confirmation, cell-based, thallium flux, duplicate, resupplied hits; fluorescence ratio; stronger effect = lower value; normalized thallium flux (F/F0 slope) at 10 µM; 3,000 tested, 54% active; shares compounds with ROMK primary;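 active = Flux at 10 µM at least 3 SD below or above vehicle control mean in one or both replicates; inconclusive = no clear call, values can overlap the other calls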
# The depositor's hits bear a star; u = inconclusive; x = no result given.
SMILES,ROMK primary,ABCG2 inh,Biofilm kill mix,ABCB1 inh,TRPN1 ag,TRPML3 ag,ROMK hit retest
CC(C(=O)O)N1C(=O)c2ccccc2C1=O (centres undefined),2.86*,0.5,x,0.3,-0.1,0.7,0.0778
Cc1cccc(C(=O)N2CCC(=O)N(C(COCc3ccc(Cl)cc3)Cc3ccccc3)CC2)c1 (centres undefined),-3.53*,4.3,22.1,3.9,0.9,-0.4,0.0479*
Cc1ccc(OCc2ccc(C(=O)NCc3cccnc3)cc2)cc1C,0.832,4.5,16.6,0.8,5.7,1.9,x
CC(=O)c1ccc(NC(=S)N2c3ccccc3CC2C)cc1 (centres undefined),x,-0.2,9.7,-0.8,0.5,0.6,x
O=C(NC1CCCCCC1)c1c2c(nc3ccccc13)CCN(Cc1ccccc1)C2,-4.31*,0.6,16.2,2.3,1.7,0.1,0.0622*
O=C(/C=C/c1ccc(Br)cc1)c1ccco1,-5.44*,12.2,18.6,0.5,0.3,0.0,u
COc1cc(/C=C2/C(=O)CNC2=O)ccc1O,-2.93*,1.6,10.4,0.5,0.9,0.8,0.0611*
N#CC1=C(N)NC(SCC(=O)c2ccc(Br)cc2)=C(C#N)C12CCCCC2,-0.848,0.2,7.0,0.4,2.9,-0.1,x
Cc1oc(-c2cccc(Cl)c2)nc1CN1CCCC(C(=O)NCc2ccco2)C1 (centres undefined),-1.46,8.2,x,2.2,-1.0,-0.7,x
N=C1/C(=C\c2coc3ccccc3c2=O)C(=O)N=C2SC=CN12,x,x,21.7,x,175.5*,66.3*,0.0377*
Fc1cccc(-c2oncc2-c2nnnn2-c2ccc(Cl)cc2)c1,-7.45*,-0.8,14.3,0.4,-1.1,0.0,0.0733
N#Cc1ccc(S(=O)(=O)N2CCc3[nH]c4ccc(F)cc4c3C2)cc1,x,x,23.6,x,3.4,1.7,x
CCOc1cccc(C2C(C(=O)c3ccc(C)o3)=C(O)C(=O)N2c2nccs2)c1 (centres undefined),-5.41*,3.4,x,0.1,3.6,3.5,0.0379*
Clc1ccc(Cl)c(OCCCCNCc2ccccc2)c1,-3.24*,3.1,12.1,2.3,0.8,0.5,0.0656*
COc1ccc(C2=CC(c3ccc(C)cc3)n3nnnc3N2)cc1 (centres undefined),-4.38*,7.7,x,0.6,-0.4,-0.3,u
CC(=O)c1cc(NC(=O)c2ccc(C)cc2)c(=O)oc1/C=C/N(C)C,x,5.3,x,1.2,2.8,0.9,x
O=S(=O)(Nc1nc2ccccc2s1)c1ccc(Br)s1,-3.18*,-2.8,x,-1.7,0.8,0.5,0.0525*
Nc1ccc(S(=O)(=O)NC2=NCCCCC2)cc1N,-0.425,0.0,19.7,0.0,-1.3,1.3,x
Clc1ccccc1-c1nc2ccccc2c2nc3ccccc3n12,x,8.7,11.0,2.7,-0.2,-0.2,x
ClC(Cl)(c1nnnn1-c1ccccc1)c1nnnn1-c1ccccc1,-2.82*,-3.4,10.9,-1.2,2.9,4.2,0.06*
Cc1oc2c(c1C(=O)O)C(=O)c1ccccc1C2=O,-0.0172,7.8,3.6,0.3,-0.7,-0.1,x
CCC(=O)NC(=S)NNC(=O)c1ccccc1[N+](=O)[O-],0.056,-0.1,4.5,0.2,0.0,0.3,x
COc1cc(CNc2ccc(N3CCCC3)cc2)cc(Cl)c1OC,4.01*,0.3,-7.0,-0.3,-3.3,-0.5,0.0741
N#Cc1cnc(NOCc2ccc(Cl)cc2)nc1,-9.48*,0.6,1.6,0.1,-0.1,0.6,0.0742
COc1ccc(-c2nnc(N3CCCCC3)c3ccccc23)cc1,-0.721,3.4,x,0.5,-0.9,-0.7,x
SMILES,ROMK primary,ABCG2 inh,Biofilm kill mix,ABCB1 inh,TRPN1 ag,TRPML3 ag,ROMK hit retest
CCOc1ccc(/C=C2\SC(=S)N(C(C(=O)O)c3ccccc3)C2=O)cc1OC (centres undefined),x,x,24.1,x,0.8,0.5,x
CC(C)(C)c1ccc(NC(=O)N2CCN(c3ccc([N+](=O)[O-])cn3)CC2)cc1,x,x,19.7,x,6.0,2.2,x
COc1ccc(C2=NN(C(=O)CCC(=O)O)C(c3cccs3)C2)cc1 (centres undefined),-3.48*,1.1,16.3,0.4,0.7,1.2,0.0747
CCOc1cc(/C=C\[N+](=O)[O-])ccc1OCC(=O)N1CCOCC1,-5.62*,0.7,4.4,0.2,1.3,0.6,0.0565*
CCN(CC)C(=S)NC(=O)c1ccc(Cl)cc1Cl,1.44,4.3,x,1.2,-0.3,1.3,x
CCOC(=O)N1CCN(C(=O)C(=O)NN)CC1,1.33,0.1,15.6,-0.1,1.8,1.6,x
O=C(CN1CCC(c2nc3ccccc3s2)CC1)NCc1ccccc1,-3.01*,3.8,14.0,3.0,5.9,1.7,0.0733
O=C(C/C=N\OCc1ccc([N+](=O)[O-])cc1)Nc1ccc(Br)cc1,-1.67,19.8,17.7,1.6,-0.1,-0.1,x
COCCNCCCCOc1c(Cl)cc(C)cc1Br,x,1.0,x,0.1,0.2,0.5,x
COc1ccc(-c2nc(CN3CCN(c4ncnc5ccccc45)CC3)c(C)o2)c(OC)c1,-2.65*,2.5,1.6,3.0,5.8,3.1,0.0653*
CC1(C)[C@@H](O)CC[C@]2(C)C3C(O)C=C4[C@H]5C[C@@](C)(C(=O)O)CC[C@]5(C)CC[C@]4(C)[C@]3(C)CC[C@@H]12 (some centres undefined),x,x,19.5,x,x,x,0.086
CC/C(O)=C1\C(=O)CCCC1=NCc1nc2ccccc2[nH]1,x,24.2,13.1,-1.3,0.7,0.4,x
Cc1ccc(CNC(=O)Cc2ccc(-n3c(=O)[nH]c4ccsc4c3=O)cc2)cc1,2.08,-6.1,13.4,-1.5,0.1,0.8,0.0953
COc1cc(/C=C2\CCc3ccccc3C2=O)cc(OC)c1OC,-0.466,10.5,11.3,2.4,-0.6,-0.8,x
CCOC(=O)C1=C(C)NC(C)=C(C(=O)OC)C1c1cccc(Cl)c1Cl (centres undefined),x,9.2,16.4,1.3,-0.7,-0.1,0.0726

# Screens as filed in PubChem.
